Where two headings read alike, the source gives them in different places. Values belong to the compound of their own block, whether it stands above or below them.
Experiments:
[1] = target: T1, K1250A CFTR (Homo sapiens, UniProt P13569, K1250A); test: Macroscopic pore-block/permeation assay on locked-open K1250A CFTR currents; format: biochemical; settings: for fractional current of locked-open K1250A CFTR: 210 µM NPPB, 32 mM 3NB, 20 mM 3PP
Outline: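 K1250A channels were locked open by removing 10 mM MgATP, in inside-out oocyte patches at 25°C, −80 and 60 mV. Test compounds were applied briefly alone or pairwise (head fragment 32 mM, tail fragment 20 mM, parent 210 µM). Tail stock 50 mM was titrated with sulfuric acid (~0.45 mol/mol), so sulfate 1–20 mM was tested separately. Fractional current = quasi-steady drug current ÷ mean pre/post current. Apparent KI came from dose–response fits.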

[2] = target: T2, WT CFTR (Homo sapiens, UniProt P13569); test: Steady-state macroscopic WT CFTR currents; format: biochemical
T2 sequence (P13569 whole entry): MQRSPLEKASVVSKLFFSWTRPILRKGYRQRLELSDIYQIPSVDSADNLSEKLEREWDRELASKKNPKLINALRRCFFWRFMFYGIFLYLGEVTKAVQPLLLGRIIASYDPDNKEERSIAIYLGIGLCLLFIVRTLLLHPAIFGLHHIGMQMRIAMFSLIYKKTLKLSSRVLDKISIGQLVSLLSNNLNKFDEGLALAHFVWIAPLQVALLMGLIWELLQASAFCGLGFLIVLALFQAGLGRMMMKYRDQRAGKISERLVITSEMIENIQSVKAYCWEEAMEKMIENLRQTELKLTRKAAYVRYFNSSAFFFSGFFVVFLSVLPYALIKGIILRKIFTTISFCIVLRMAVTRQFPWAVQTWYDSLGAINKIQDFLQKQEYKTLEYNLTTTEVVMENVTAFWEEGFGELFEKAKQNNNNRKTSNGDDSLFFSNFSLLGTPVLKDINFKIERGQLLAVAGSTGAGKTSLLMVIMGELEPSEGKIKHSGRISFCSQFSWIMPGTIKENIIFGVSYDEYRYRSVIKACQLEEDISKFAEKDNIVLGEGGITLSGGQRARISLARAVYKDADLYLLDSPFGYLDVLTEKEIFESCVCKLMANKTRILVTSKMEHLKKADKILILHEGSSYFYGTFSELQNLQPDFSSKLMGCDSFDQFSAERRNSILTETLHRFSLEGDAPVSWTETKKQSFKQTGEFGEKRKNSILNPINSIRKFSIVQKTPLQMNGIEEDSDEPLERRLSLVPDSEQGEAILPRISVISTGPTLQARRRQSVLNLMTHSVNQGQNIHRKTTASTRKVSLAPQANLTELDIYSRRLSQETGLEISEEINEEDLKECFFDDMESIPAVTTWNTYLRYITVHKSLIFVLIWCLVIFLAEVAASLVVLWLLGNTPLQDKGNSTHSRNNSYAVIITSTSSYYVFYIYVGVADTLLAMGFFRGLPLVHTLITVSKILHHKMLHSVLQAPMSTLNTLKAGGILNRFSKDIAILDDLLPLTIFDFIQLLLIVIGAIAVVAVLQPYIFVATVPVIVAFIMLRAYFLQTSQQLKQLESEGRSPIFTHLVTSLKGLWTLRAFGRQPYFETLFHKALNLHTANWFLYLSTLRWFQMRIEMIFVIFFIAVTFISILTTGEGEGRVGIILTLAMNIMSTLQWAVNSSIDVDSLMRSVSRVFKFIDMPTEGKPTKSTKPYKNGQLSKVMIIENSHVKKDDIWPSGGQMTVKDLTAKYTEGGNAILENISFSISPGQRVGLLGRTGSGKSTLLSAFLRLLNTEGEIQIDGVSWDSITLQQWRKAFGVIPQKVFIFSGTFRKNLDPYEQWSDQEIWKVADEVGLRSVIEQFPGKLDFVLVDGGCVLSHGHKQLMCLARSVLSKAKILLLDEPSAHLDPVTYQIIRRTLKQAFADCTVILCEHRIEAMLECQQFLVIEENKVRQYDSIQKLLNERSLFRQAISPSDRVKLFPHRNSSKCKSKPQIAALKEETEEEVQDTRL

[3] = target: T2, WT CFTR; test: Macroscopic; format: biochemical
Outline: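 Human WT CFTR from cRNA (0.1–10 ng) was expressed in Xenopus oocytes; excised inside-out patches at 25°C, NMDG-Cl solutions, bath pH 7.1. Channels were prephosphorylated with 300 nM PKA catalytic subunit and gated in 2 mM MgATP ± test compound. Current decay after sudden ATP removal was fitted to a single exponential (rate = 1/τ), normalized to same-patch control and rescaled by pooled control mean. Mean ± SEM, n ≥ 5.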

[4] = target: T1, K1250A CFTR; test: Macroscopic nonhydrolytic closing rate of K1250A CFTR after ATP removal; format: biochemical
Outline: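 Nonhydrolytic closure of K1250A CFTR was studied in inside-out oocyte patches at 25°C, with channels gating in 10 mM MgATP after PKA prephosphorylation. The rate was the inverse of a single-exponential fit to current decay after ATP removal, normalized to same-patch control. Parent-compound series was recorded at −40 mV, fragment series at −20 mV. Mean ± SEM of at least five.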

[5] = target: T2, WT CFTR; test: Single-channel steady-state kinetic analysis of WT CFTR; format: biochemical; settings: 20 mM 3PP, −80 mV
Outline: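 Steady-state WT CFTR gating was recorded after PKA prephosphorylation, in 2 mM ATP at −80 mV and 25°C. Patches held one active channel for the 32 mM head fragment, or one to four for the 20 mM tail fragment. Traces were filtered at 100 Hz (control, tail) or 50 Hz (head) and idealized by half-amplitude threshold. Events were fitted by maximum likelihood to a closed-open-blocked scheme (dead times 4 and 6 ms), yielding τb and τib.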

[6] = target: T1, K1250A CFTR; test: Steady-state versus locked-open K1250A CFTR currents; format: biochemical; settings: 32 mM 3NB, 20 mM 3PP; 10 mM ATP; −20 mV
Outline: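 K1250A CFTR was recorded at −20 mV in 10 mM ATP, 25°C. Head (32 mM) or tail (20 mM) fragment was applied for long periods to channels gating at steady state (I/Icontrol), and briefly to locked-open channels after ATP removal (i/icontrol). Po change = (I/Icontrol)/(i/icontrol).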

[7] = target: CFTR pore-binding site (Homo sapiens, UniProt P13569, K1250A); test: Estimated dissociation constants and free enthalpies of binding in the pore; format: biochemical; settings: Kd(0) estimate for binding in the pore
Sequence of CFTR pore-binding site (P13569 whole entry K1250A): as the sequence (P13569 whole entry) above, with K1250A counted along it

[8] = target: CFTR gating site (Homo sapiens, UniProt P13569); format: biochemical
Sequence of CFTR gating site (P13569 whole entry): as the sequence (P13569 whole entry) above
Outline: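 Gating-site Kd was taken as the apparent K1/2 for stimulation of WT CFTR open probability at −80 mV, from Hill fits to Po dose–response curves, with binding assumed voltage independent. ΔG°binding = kT·ln(Kd).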

[9] = target: T3, E1371S CFTR (Homo sapiens, UniProt P13569, E1371S); format: biochemical; settings: 80 mM MOPS−; −120 mV
T3 sequence (P13569 whole entry E1371S): as the sequence (P13569 whole entry) above, with E1371S counted along it
Outline: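 E1371S CFTR channels were locked open in inside-out oocyte patches at 25°C, phosphorylated by PKA or endogenously. After ATP removal, test compound was applied briefly with or without 80 mM MOPS− (MOPS solutions pH 7.2, ~50% ionized). Fractional current = quasi-steady current in drug ÷ mean of pre- and post-exposure currents. Apparent KI was taken from dose–response fits. Mean ± SEM, n ≥ 5.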

[10] = target: T3, E1371S CFTR; settings: read-out: apparent KI for pore block; −120 mV; ref Csanády and Töröcsik, 2014; cited from earlier work
[11] = tested on: ΔF508 CFTR; settings: in vitro, cited from earlier work

T1 sequence (P13569 whole entry K1250A, the tested form may be a part): as the sequence (P13569 whole entry) above, with K1250A counted along it

effects on unitary currents ([1]; 20 mM 3PP-sulfate): ~10%
fractional current of locked-open K1250A CFTR ([1]; 60 mV): ~1.11
EC50 ([1]; K1/2 for enhancement of locked-open K1250A current, 60 mV, tentative Hill fit): ~10 mM
enhancement of the rate of ion flow through locked-open K1250A channels ([1]; positive voltages (60 mV), high 3PP concentrations): ~10%
fractional current of locked-open K1250A CFTR ([1]; −80 mV): ~0.91
stimulation of open probability for WT CFTR ([2]; high concentrations, −80 mV, macroscopic): two- to threefold
slowing of WT CFTR hydrolytic closing rate ([3]; 20 mM 3PP-sulfate, −80 mV): ~2.5 fold
acceleration of K1250A closing rate ([4]; 20 mM 3PP, −20 mV): ~20%
effect on mean burst duration τb ([5]; 32 mM 3NB, 2 mM ATP): prolonged τb
effect on mean interburst duration τib ([5]; 32 mM 3NB, 2 mM ATP): did not affect τib
stimulation of single-channel Po ([5]; 32 mM 3NB, 2 mM ATP): twofold
effect on Po of K1250A CFTR [6]: no change in Po
Kd ([7]; assuming z = 0.1): 12.6 mM
Kd ([7]; assuming z = 0.2): 16 mM
Kd ([7]; assuming z = 0.5): 32 mM
Kd [8]: 6 mM
Compound: NCCCc1ccccc1 [3PP, 3-phenylpropylamine]
effect on unitary current amplitude [5]: little affected unitary current amplitude

reduction of macroscopic current through locked-open E1371S channels [9]: ~90%
effect on WT CFTR closing rate ([3]; 80 mM MOPS−, −120 mV): little affected
effect on K1250A closing rate ([4]; 80 mM MOPS−, −40 mV): neither affected K1250A closing rate
Compound: O=S(=O)(O)CCCN1CCOCC1 [MOPS^−, reference compound]
Ki [10]: 8.3 mM

Compound: CC(C)(C)c1cc(C(C)(C)C)c(NC(=O)c2c[nH]c3ccccc3c2=O)cc1O [VX-770]
stimulation of ΔF508 CFTR currents ([11]; ref Kopeikin et al., 2014): 10–20 fold
stimulation of ΔF508 CFTR currents ([11]; ref Van Goor et al., 2009): ~5 fold

sulfate concentration yielding maximal pore block ([1]; −80 mV, anomalous dose dependence): ~5 mM
effect on WT CFTR open probability / gating ([2]; 10 mM sulfate): little effect
effect on WT CFTR closing rate ([3]; 10 mM sulfate): did not affect WT CFTR closing rate
Compound: O=S(=O)(O)O [sulfate]
effect on locked-open channel currents ([1]; 60 mV): did not affect locked-open channel currents

Reference: article PMC4178936 (The Journal of General Physiology, 2014)
